Experimental data published in ChEMBL document CHEMBL1123606, “1,3-Diarylpyrazolo[4,5-c]- and -[5,4-c]quinolin-4-ones. 4. Synthesis and specific inhibition of benzodiazepine receptor binding” (J Med Chem, 1987).

Assays:
[1] = Displacement of 3[H]Flunitrazepam from GABA-A central benzodiazepine receptor of bovine brain membranes; format: cell membranes, Bos taurus
Procedure, shortened: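 Bovine brain membranes (0.4–0.5 mg protein) were incubated in triplicate with 0.6 nM [3H]flunitrazepam in 50 mM Tris-HCl at 0 °C for 90 min. Displacers were added in ethanol, at seven concentrations each. Nonspecific binding was defined with 10 μM diazepam. Samples were diluted with cold buffer, filtered on glass fibre and counted by scintillation. IC50 was taken from log-probit analysis; values are means ± SEM of seven determinations.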

Bos taurus [2] = organism: Bos taurus; assay: Displacement of 3[H]Flunitrazepam from GABA-A central benzodiazepine receptor of bovine brain membranes at 34 uM; format: cell membranes
Procedure, shortened: (§1)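 A single-concentration screen against specific [3H]flunitrazepam (0.6 nM) binding to bovine brain membranes (0.4–0.5 mg protein). Incubation was in 50 mM Tris-HCl at 0 °C for 90 min, with compounds added in ethanol. Diazepam at 10 μM defined nonspecific binding. Bound ligand was collected by rapid glass-fibre filtration and counted by scintillation. Percent inhibition is given as means ± SEM of five determinations.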

Bos taurus [3] = organism: Bos taurus; assay: Displacement of 3[H]Flunitrazepam from GABA-A central benzodiazepine receptor of bovine brain membranes at 3.4 uM; format: cell membranes; procedure, shortened: as §1

Row | Structure (SMILES) | IC50 [1] | also measured
1 | Cc1cccc(-n2nc(-c3ccccc3)c3c(=O)n(C)c4ccccc4c32)c1 | 90 nM | –
2 | Oc1nc2ccccc2c2c(-c3ccccc3)nn(-c3ccccc3)c12 | – | inhibition (Bos taurus [2]): 10%
3 | Oc1nc2ccccc2c2c1c(-c1ccccc1)nn2-c1cccc(Cl)c1 | 3000 nM | –
4 | Oc1nc2ccccc2c2c1c(-c1ccccc1)nn2-c1ccc(Cl)cc1 | 30000 nM | –
5 | Oc1nc2ccccc2c2c1c(-c1ccccc1)nn2-c1cccc(Br)c1 | 1500 nM | –
6 | Oc1nc2ccccc2c2c(-c3ccccc3)nn(-c3cccc(Cl)c3)c12 | – | inhibition (Bos taurus [2]): 8%
7 | Cn1c(=O)c2c(c(-c3ccccc3)nn2-c2ccccc2)c2ccccc21 | – | inhibition (Bos taurus [3]): 21%
8 | CNC1=Nc2ccc(Cl)cc2C(c2ccccc2)=[N+]([O-])C1 [CHLORDIAZEPOXIDE] | 0.79 nM | –
9 | Cn1c(=O)c2c(-c3ccccc3)nn(-c3ccccc3)c2c2ccccc21 | 3100 nM | –
10 | Oc1nc2ccccc2c2c1c(-c1ccccc1)nn2-c1ccccc1 | 21000 nM | –
11 | COc1ccc(-n2nc3c4ccccc4[nH]cc-3c2=O)cc1 | 0.1 nM | –
12 | CN1C(=O)CN=C(c2ccccc2)c2cc(Cl)ccc21 [DIAZEPAM] | 0.025 nM | –
13 | Cn1c(=O)c2c(-c3ccccc3)nn(-c3cccc(Cl)c3)c2c2ccccc21 | 70 nM | –
14 | Cn1c(=O)c2c(-c3ccccc3)nn(-c3cccc(Br)c3)c2c2ccccc21 | 100 nM | –
15 | Cc1ccc(-n2nc(-c3ccccc3)c3c(O)nc4ccccc4c32)cc1 | 39000 nM | –
16 | Cc1cccc(-n2nc(-c3ccccc3)c3c(O)nc4ccccc4c32)c1 | 3000 nM | –
17 | O=C1C2C=Nc3ccccc3C2=NN1c1ccccc1 (stereo not given) [CGS-8216] | 0.4 nM | –
18 | Cn1c(=O)c2c(-c3ccccc3)nn(-c3ccc(Cl)cc3)c2c2ccccc21 | 1160 nM | –
19 | O=C1C2C=Nc3ccccc3C2=NN1c1ccc(Cl)cc1 (stereo not given) [CGS-9896] | 0.6 nM | –
20 | Cc1ccc(-n2nc(-c3ccccc3)c3c(=O)n(C)c4ccccc4c32)cc1 | 1100 nM | –
